Assay results reported in publication PMC12495087 (ESMO Open, 2025).

Legend:
Assay type in all cases: in vivo, human
[1] = phase I study: plasma pharmacokinetics
[2] = tested on: advanced solid tumors with RET gene alteration; test: phase I study: tumor response per RECIST v.1.1, evaluable analysis set
Method in brief: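 Investigator assessed response by RECIST v1.1. Drug was taken orally once daily in 28-day cycles, 10–150 mg in part A escalation and 75 mg in part B expansion, until progression. ORR and DCR summarised with two-sided 95% exact CIs. Duration of response and other time-to-event endpoints estimated by Kaplan–Meier.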

[3] = tested on: tumors with local RET results; test: clinical outcome by local RET result
Method in brief: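 RET alteration was confirmed locally by DNA- or RNA-based assays of tumour tissue or blood. Patients took oral drug once daily in 28-day cycles (10–150 mg escalation; expansion at recommended phase II dose). Investigator assessed response by RECIST v1.1 in patients with evaluable overall response and percent tumour-size change from baseline. ORR and DCR summarised with two-sided 95% exact CIs.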

In the case of `COc1cc2cc(-c3ccc(CC(=O)Nc4cc(C(C)(C)C(F)(F)F)no4)cn3)cnc2cc1OC` [BOS172738], the “plasma concentrations remained quantifiable through” value ([1]; after dosing, cycle 1 day 1 and day 15) is reported as ≥ 24 h, the half-life ([1]; human, plasma, oral) is reported as 41.9 to 84.1 h and the Tmax ([1]; human, plasma, oral, cycle 1 day 1, range across all dose levels) is reported as 3 to 10 h. For the same compound, the Tmax ([1]; human, plasma, oral, cycle 1 day 15, range across dose levels) was 1 to 3.1 h, the “steady state reached by” value ([1]; most treatment groups, based on mean trough concentration and effective t½) was ≤ 15 days and the “objective DCR (ODCR)” value ([2]; 100 mg dose, part A) was 93%. For the same compound, the “median time to response” value ([2]; all confirmed responders) was 1.79 months, the “reduction in brain target lesions” value ([2]; one patient with brain metastases, first post-baseline scan) was 43% and the “median PFS” value ([2]; overall, evaluable analysis set) was 7.16 months. The “BOR: CR” value ([2]; parts A and B total, N=101) was “No patients”, the intracranial activity ([2]; patients with brain metastases) was “intracranial activity was also observed” and the “BOR: PD” value ([3]; local Indel, n = 6) was 1 (17) n (%). For the same compound, the “BOR: PR” value ([3]; local Indel, n = 6) was 1 (17) n (%), the “BOR: SD” value ([3]; local Indel, n = 6) was 4 (67) n (%) and the “DCR (PR + SD)” value ([3]; local Indel, n = 6) was 5 (83) n (%). For the same compound, the ORR ([3]; local Indel, n = 6) was 1 (17) n (%), the “BOR: PD” value ([3]; local RET fusions, n = 57) was 10 (18) n (%) and the “BOR: PR” value ([3]; local RET fusions, n = 57) was 21 (37) n (%). The “BOR: SD” value ([3]; local RET fusions, n = 57) was 26 (46) n (%), the “DCR (PR + SD)” value ([3]; local RET fusions, n = 57) was 47 (82) n (%) and the ORR ([3]; local RET fusions, n = 57) was 21 (37) n (%). The “BOR: PD” value ([3]; local RET total, n = 93) was 20 (22) n (%), the “BOR: PR” value ([3]; local RET total, n = 93) was 28 (30) n (%) and the “BOR: SD” value ([3]; local RET total, n = 93) was 45 (48) n (%). For the same compound, the “DCR (PR + SD)” value ([3]; local RET total, n = 93) was 73 (78) n (%), the ORR ([3]; local RET total, n = 93) was 28 (30) n (%) and the “BOR: PD” value ([3]; local SNV, n = 30) was 9 (30) n (%). For the same compound, the “BOR: PR” value ([3]; local SNV, n = 30) was 6 (20) n (%), the “BOR: SD” value ([3]; local SNV, n = 30) was 15 (50) n (%) and the “DCR (PR + SD)” value ([3]; local SNV, n = 30) was 21 (70) n (%). The ORR ([3]; local SNV, n = 30) was 6 (20) n (%).
